Bioassay records (PubChem)
Shown are actives, neighbours in structure and some others; about 1.1% of the full set was active somewhere.
ABCB6 inh MLPCN: human ABCB6 transporter inhibition | Q9NP58 | K562-ABCB6 porphyrin accumulation, flow cytometry, 1 h; hits give low values | fluorescence ratio to DMSO, % at 10 µM | 360,000 compounds, 0.19% hits | AID 602162;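 active = fluorescence ratio to DMSO below 75%, the collection mean minus 3 SD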;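 note: signal is porphyrin accumulated inside mitochondria; 100% equals median channel fluorescence of DMSO control wells; lower ratio means ABCB6 inhibition with less porphyrin fluorescence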
SENP1 FRET inh: SENP1 (human) catalytic domain inhibition. 360,000 compounds, 0.21% hits. AID 624204. recombinant SENP1 catalytic domain, CyPet-SUMO1-YPet FRET cleavage. inhibition, % at 10 µM;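 active = inhibition at least 30% at 10 µM, raw YFP signal under a set limit, fluorescence ratio 0.5 to 1.5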;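 note: 0% = enzyme with DMSO and 100% = no enzyme wells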
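Assay system: hSENP1 catalytic domain, recombinant. Amount: SENP1 enzyme, 20 pM final. Schedule: 50 min reaction, RT, dark. Technique: FRET, CFP and YFP emission. Control set: no-enzyme wells low, DMSO-plus-enzyme wells high control.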
iPSC survival up: hiPSC single-cell survival enhancement. survival enhancement, % at 20 µM. ATPlite luminescence; 100% = ROCK inhibitor wells, 0% = DMSO. 360,000 compounds, 0.044% hits; in the data active = survival enhancement above about 18%;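 note: cells exposed to compounds for 16 hours before the ATP read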
FAS-TE inh: blocks the thioesterase domain of human fatty acid synthase; P49327; recombinant FAS-TE, OMFH fluorogenic substrate, fluorescence endpoint; inhibition, % at 15 µM; 360,000 compounds, 0.67% hits; AID 602261;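 active = compounds whose normalised, plate-corrected inhibition of enzyme fluorescence in the single-dose primary screen is 50% or more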;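 note: 0% = DMSO with enzyme and 100% = substrate without enzyme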
FAS-TE conf: confirmation of human fatty acid synthase thioesterase inhibitors; inhibition, % at 15 µM; 2,300 compounds, 45% hits; recombinant FAS-TE, OMFH fluorogenic substrate, fluorescence; shares compounds with FAS-TE inh;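 active = compounds inhibiting the enzyme by at least 50% at 15 µM in any one of the replicates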;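 note: 0% = enzyme with DMSO only and 100% = wells lacking enzyme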
An asterisk follows results filed as active; . = no result given.

SMILES	ABCB6 inh MLPCN	SENP1 FRET inh	iPSC survival up	FAS-TE inh	FAS-TE conf
Cc1cccc(C(=O)N2CCN(S(=O)(=O)N3CCCCCC3)CC2)c1	94	0	-1	-2	.
CN1CCN(c2ccccc2NC(=O)c2ccc(-c3cccc([N+](=O)[O-])c3)o2)CC1	97	3	1	29	.
Cc1ccc(S(=O)(=O)Nc2ccc3c(c2)C(=O)N([C@H](C)CO)C[C@H](C)[C@@H](CN(C)Cc2ccc(-c4ccccc4)cc2)O3)cc1	88	1	-4	81*	29
CC1Cc2ccccc2N1C(=O)c1ccc(F)c(S(=O)(=O)N2CCOCC2)c1 (stereo not drawn)	93	-3	4	0	.
Cc1c(Cl)c(=O)oc2cc(OCC(=O)N3CCCC(C)C3)ccc12 (stereo not drawn)	99	-57	-1	64*	63*
O=C(Nc1cc([N+](=O)[O-])ccc1Cl)C(Sc1ccccc1)c1ccccc1 (stereo not drawn)	93	0	4	73*	67*
O=C(c1cnn2c(C(F)(F)F)cc(-c3ccccc3)nc12)N1CCCc2ccccc21	98	0	0	-8	.
COc1ccc(CC(=O)NNC2=Nc3cccc4cccc2c34)cc1OC	97	-144	0	-3	.
CC[C@@]12C(=O)N(c3cccc(C)c3)C(=O)N1[C@H](c1ccc(Br)cc1)[C@@H]1C(=O)N(C(C)(C)C)C(=O)[C@@H]12	103	0	-3	24	.
CC(C)C(=O)N1CCC2(CC1)Oc1ccc(Cl)cc1C(=O)C21CC(c2ccc(Cl)cc2)=NO1 (stereo not drawn)	97	2	-3	50*	8
COC(=O)N1C(=O)[C@](c2ccc(OC)cc2)(C(C)C)N1C(=O)OC	97	-1	-2	72*	82*
CC(C)(C)N1C(=O)[C@H]2[C@@H](c3ccc(Br)cc3)N3C(=O)N(c4ccccc4)C(=O)[C@@]3(Cc3ccccc3)[C@H]2C1=O	97	3	1	87*	2
CC(=O)c1cc(C#N)c(SCCC(C)C)nc1C	101	-1	0	56*	48
COc1ccc(C2CC(c3ccccc3)=NN2C(=O)COC(=O)c2cccc(S(=O)(=O)N(C)C)c2)cc1 (stereo not drawn)	94	1	0	72*	0
Cc1ccc(C)c(C(=O)NC(C)CCc2ccccc2)c1 (stereo not drawn)	101	-1	0	-2	.
COc1cc(CNc2nc(C)c([N+](=O)[O-])c(C)c2C#N)cc(OC)c1OC	92	5	0	55*	59*
O=C(Nc1ccc(S(=O)(=O)N2CCOCC2)cc1)c1cccc([N+](=O)[O-])c1	104	-1	-1	35	.
COC(=O)c1c(NC(=O)c2ccc([N+](=O)[O-])o2)sc2c1CCN(C(C)C)C2	108	-35	0	8	.
O=C(Cn1cnc([N+](=O)[O-])n1)N/N=C/c1cc(Cl)ccc1O	95	-5	-2	79*	88*
O=c1c2ccccc2oc2cc(C#CC3(O)CCCCC3)ccc12	101	1	-3	55*	36
CN(CCOc1ccccc1)CC(=O)Nc1ccc([N+](=O)[O-])cc1Cl	98	2	0	60*	39*
CC(=O)N/C(=C/c1ccc(OS(=O)(=O)c2ccc(C)cc2)cc1)C(=O)Nc1ccc(C(=O)O)cc1	103	5	0	-3	.
COc1ccc([N+](=O)[O-])cc1NC(=O)c1cn(-c2ccc(Cl)cc2)c(=O)c2ccccc12	95	1	-2	91*	2
COc1cc(OC)c2ccc(=O)oc2c1C(CC(=O)N1CCN(c2ccccc2)CC1)c1ccc2c(c1)OCO2 (stereo not drawn)	93	-4	2	51*	25
C/C(=N\NC(=O)CCc1ccc(S(=O)(=O)N2CCOCC2)cc1)c1ccccc1Cl	104	2	-1	11	.
SMILES	ABCB6 inh MLPCN	SENP1 FRET inh	iPSC survival up	FAS-TE inh	FAS-TE conf
O=C(N/N=C/c1cc([N+](=O)[O-])cc([N+](=O)[O-])c1O)/C(=C\c1cccs1)NC(=O)c1ccccc1	98	11	-2	75*	74*
O=[N+]([O-])c1ccc2nc(Cl)nc(-c3ccccc3)c2c1	91	-10	0	3	.
CCN(CC)C(CNC(=O)c1cc(=O)[nH]c2ccccc12)c1ccccc1Cl (stereo not drawn)	99	-7	0	-4	.
O=C1CCC[C@@H]2[C@H](Cc3ccccc3)[C@@H](O)C[C@@H]3CCN1[C@@H]32	96	0	-3	-6	.
CCCCCCCCOC(=O)C1=C(C)Nc2nnnn2C1c1cccs1 (stereo not drawn)	99	-1	12	62*	41
Cc1ccc(C2NC(=S)NC3=C2C(=O)CCC3)cc1 (stereo not drawn)	101	3	-1	-4	.
CCOC(=O)C1CCCN(C/C=C/c2ccccc2)C1 (stereo not drawn)	97	0	2	0	.
COc1ccc(S(=O)(=O)n2ccc(-c3cnc(-c4ccccc4)s3)n2)cc1	92	1	-4	58*	42
Cc1cccc(C)c1NC(=O)C1(C)CN(S(C)(=O)=O)CC(=O)N1CCCN1CCOCC1 (stereo not drawn)	.	-4	.	.	.
COc1ccc(S(=O)(=O)N(C)C[C@H]2Oc3c(NC(=O)Nc4ccc(C(F)(F)F)cc4)cccc3C(=O)N([C@H](C)CO)C[C@@H]2C)cc1	103	2	-3	61*	45
COC(=O)N/N=C/c1ccc(-c2ccc(Cl)cc2Cl)o1	99	2	0	11	.
CCOC1=C2[C@@H](CN(S(=O)(=O)c3ccc(C)cc3)[C@H]2c2ccccc2)[C@H]2C(=O)N(Cc3ccccc3)C(=O)[C@H]2C1	91	6	0	76*	19
COc1ccc(C(=O)N/C(=C\c2cn(S(=O)(=O)N(C)C)c3ccccc23)C(=O)NCCCn2ccnc2)cc1	94	0	0	54*	38
COc1ccccc1CNC(=S)Nc1ccc(F)cc1	101	0	0	-4	.
CC(C)(C)C(=O)Nc1nc(C2CCCN2S(=O)(=O)c2ccc(Cl)cc2)cs1 (stereo not drawn)	103	1	-2	55*	65*
Cc1cc([N+](=O)[O-])nn1CC(=O)N/N=C/c1ccccc1Br	94	4	0	63*	68*
COc1ccc(-n2c(C)nnc2SCC(=O)Nc2ccccc2F)cc1	96	-1	1	-4	.
CSCCNC(=O)C1(C)CCN1C(=O)C/C=C/c1ccccc1 (stereo not drawn)	98	-1	0	-9	.
CC(C)(C)C(=O)Cn1c(=N)n(Cc2ccccc2)c2ccccc21	108	-1	4	10	.
